According to ChEMBL document CHEMBL5712908, “A genome-wide RNAi screen reveals essential therapeutic targets of breast cancer stem cells” (2019):
Activity calls are given as the source filed them. No cut-off for these calls is given here.

How the values were obtained:
SUM-159-PT [1] = assay: Anticancer activity against human SUM159 cells assessed as decrease in secondary tumor sphere formation incubated for 72 hrs by Extreme limiting dilution analysis; type: functional, cell-based
How it was run: (§1)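 Cells drug-treated in adherent culture for 72 h, then plated as single cells in ultra-low attachment 96-well plates in serum-free mammary epithelium basal medium. Plating at 25/10/5/3/2/1 cells per well, 18–36 wells per condition. Wells with ≥1 sphere after 10 days scored positive. Secondary spheres were made by dissociating primary spheres. Frequency by ELDA; n = 4; pairwise chi-square test.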

SUM-159-PT [2] = assay: Anticancer activity against human SUM159 cells assessed as decrease in primary tumor sphere formation incubated for 72 hrs by Extreme limiting dilution analysis; type: functional, cell-based; how it was run: as §1
SUM149PT [3] = assay: Anticancer activity against human SUM149 cells assessed as decrease primary tumor sphere formation at 2 nM incubated for 72 hrs by Extreme limiting dilution analysis; type: functional, cell-based
How it was run: (§2)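 Cells given drug (2 nM when combined with other agents) for 72 h in adherent culture, then plated as single cells in ultra-low attachment 96-well plates in serum-free mammary epithelium basal medium at 25/10/5/3/2/1 cells per well (18–36 wells per condition). Wells holding ≥1 sphere at 10 days scored positive. Sphere-forming frequency by extreme limiting dilution analysis, pairwise chi-square, n = 4.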

SUM-159-PT [4] = assay: Anticancer activity against human SUM159 cells assessed as decrease primary tumor sphere formation at 2 nM incubated for 72 hrs by Extreme limiting dilution analysis; type: functional, cell-based; how it was run: as §2
SUM149PT [5] = assay: Anticancer activity against human SUM149 cells assessed as decrease in ALDHbr cells at 2 nM by LSR2 cytometer analysis; type: functional, cell-based
How it was run: (§3)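 Cells continuously exposed to drug for 72 h in adherent culture; single-cell suspensions stained with ALDEFLUOR kit and ALDH-high population measured by flow cytometry (LSR2) against a DEAB control. Residual ALDHbr proportion reported (n = 8), mean ± SD, Student's t-test.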

SUM-159-PT [6] = assay: Anticancer activity against human SUM159 cells assessed as decrease in ALDHbr cells at 2 nM by LSR2 cytometer analysis; type: functional, cell-based; how it was run: as §3
[7] = target: Histone acetyltransferase p300 (Homo sapiens) (UniProt Q09472); assay: Inhibition of EP300 in human S68 cells assessed as K-score by measuring ALDHbr cells by LSR2 cytometer; type: cell-based
How it was run: (§4)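 Breast cancer lines exposed continuously for 72 h in adherent culture to a range of doses centred on the MTS-derived IC50 (72 h MTS, absorbance 540 nm). ALDHbr fraction measured by ALDEFLUOR flow cytometry (LSR2) with DEAB control. K-score = linear regression coefficient between untreated condition and the log10 dose at which ALDHbr proportion changes by 50% versus control.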

[8] = target: Histone acetyltransferase p300 (Homo sapiens) (UniProt Q09472); assay: Inhibition of EP300 in human SUM149 cells assessed as K-score by measuring ALDHbr cells by LSR2 cytometer; type: cell-based; how it was run: as §4
[9] = target: Histone acetyltransferase p300 (Homo sapiens) (UniProt Q09472); assay: Inhibition of EP300 in human SUM159 cells assessed as K-score by measuring ALDHbr cells by LSR2 cytometer; type: cell-based; how it was run: as §4
[10] = target: Histone acetyltransferase p300 (Homo sapiens) (UniProt Q09472); assay: Inhibition of EP300 in human MDA-MB-436 cells assessed as K-score by measuring ALDHbr cells by LSR2 cytometer; type: cell-based; how it was run: as §4
[11] = target: Histone acetyltransferase p300 (Homo sapiens) (UniProt Q09472); assay: Inhibition of EP300 in human BrCa-MZ-01 cells assessed as K-score by measuring ALDHbr cells by LSR2 cytometer; type: cell-based; how it was run: as §4
[12] = Antitumor activity against human S68 cells assessed as K-score by measuring ALDHbr cells by LSR2 cytometer; type: functional
How it was run: (§5)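 Cell lines exposed for 72 h in adherent culture to a range of concentrations centred on the MTS-derived IC50. ALDHbr proportion measured by ALDEFLUOR flow cytometry (LSR2). K-score is the linear regression coefficient, on log10-transformed doses, between the untreated condition and the dose predicted to give a 50% decrease or increase in ALDHbr proportion versus control.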

SUM-159-PT [13] = assay: Antitumor activity against human SUM159 cells assessed as K-score by measuring ALDHbr cells by LSR2 cytometer; type: functional; how it was run: as §5
[14] = Antitumor activity against human BrCa-MZ-01 cells assessed as K-score by measuring ALDHbr cells by LSR2 cytometer; type: functional; how it was run: as §5
MDA-MB-436 = assay: Antitumor activity against human MDA-MB-436 cells assessed as K-score by measuring ALDHbr cells by LSR2 cytometer; type: functional; how it was run: as §5
SUM149PT [15] = assay: Antitumor activity against human SUM149 cells assessed as K-score by measuring ALDHbr cells by LSR2 cytometer; type: functional; how it was run: as §5

Sequence of Histone acetyltransferase p300 (Homo sapiens) (Q09472 whole entry): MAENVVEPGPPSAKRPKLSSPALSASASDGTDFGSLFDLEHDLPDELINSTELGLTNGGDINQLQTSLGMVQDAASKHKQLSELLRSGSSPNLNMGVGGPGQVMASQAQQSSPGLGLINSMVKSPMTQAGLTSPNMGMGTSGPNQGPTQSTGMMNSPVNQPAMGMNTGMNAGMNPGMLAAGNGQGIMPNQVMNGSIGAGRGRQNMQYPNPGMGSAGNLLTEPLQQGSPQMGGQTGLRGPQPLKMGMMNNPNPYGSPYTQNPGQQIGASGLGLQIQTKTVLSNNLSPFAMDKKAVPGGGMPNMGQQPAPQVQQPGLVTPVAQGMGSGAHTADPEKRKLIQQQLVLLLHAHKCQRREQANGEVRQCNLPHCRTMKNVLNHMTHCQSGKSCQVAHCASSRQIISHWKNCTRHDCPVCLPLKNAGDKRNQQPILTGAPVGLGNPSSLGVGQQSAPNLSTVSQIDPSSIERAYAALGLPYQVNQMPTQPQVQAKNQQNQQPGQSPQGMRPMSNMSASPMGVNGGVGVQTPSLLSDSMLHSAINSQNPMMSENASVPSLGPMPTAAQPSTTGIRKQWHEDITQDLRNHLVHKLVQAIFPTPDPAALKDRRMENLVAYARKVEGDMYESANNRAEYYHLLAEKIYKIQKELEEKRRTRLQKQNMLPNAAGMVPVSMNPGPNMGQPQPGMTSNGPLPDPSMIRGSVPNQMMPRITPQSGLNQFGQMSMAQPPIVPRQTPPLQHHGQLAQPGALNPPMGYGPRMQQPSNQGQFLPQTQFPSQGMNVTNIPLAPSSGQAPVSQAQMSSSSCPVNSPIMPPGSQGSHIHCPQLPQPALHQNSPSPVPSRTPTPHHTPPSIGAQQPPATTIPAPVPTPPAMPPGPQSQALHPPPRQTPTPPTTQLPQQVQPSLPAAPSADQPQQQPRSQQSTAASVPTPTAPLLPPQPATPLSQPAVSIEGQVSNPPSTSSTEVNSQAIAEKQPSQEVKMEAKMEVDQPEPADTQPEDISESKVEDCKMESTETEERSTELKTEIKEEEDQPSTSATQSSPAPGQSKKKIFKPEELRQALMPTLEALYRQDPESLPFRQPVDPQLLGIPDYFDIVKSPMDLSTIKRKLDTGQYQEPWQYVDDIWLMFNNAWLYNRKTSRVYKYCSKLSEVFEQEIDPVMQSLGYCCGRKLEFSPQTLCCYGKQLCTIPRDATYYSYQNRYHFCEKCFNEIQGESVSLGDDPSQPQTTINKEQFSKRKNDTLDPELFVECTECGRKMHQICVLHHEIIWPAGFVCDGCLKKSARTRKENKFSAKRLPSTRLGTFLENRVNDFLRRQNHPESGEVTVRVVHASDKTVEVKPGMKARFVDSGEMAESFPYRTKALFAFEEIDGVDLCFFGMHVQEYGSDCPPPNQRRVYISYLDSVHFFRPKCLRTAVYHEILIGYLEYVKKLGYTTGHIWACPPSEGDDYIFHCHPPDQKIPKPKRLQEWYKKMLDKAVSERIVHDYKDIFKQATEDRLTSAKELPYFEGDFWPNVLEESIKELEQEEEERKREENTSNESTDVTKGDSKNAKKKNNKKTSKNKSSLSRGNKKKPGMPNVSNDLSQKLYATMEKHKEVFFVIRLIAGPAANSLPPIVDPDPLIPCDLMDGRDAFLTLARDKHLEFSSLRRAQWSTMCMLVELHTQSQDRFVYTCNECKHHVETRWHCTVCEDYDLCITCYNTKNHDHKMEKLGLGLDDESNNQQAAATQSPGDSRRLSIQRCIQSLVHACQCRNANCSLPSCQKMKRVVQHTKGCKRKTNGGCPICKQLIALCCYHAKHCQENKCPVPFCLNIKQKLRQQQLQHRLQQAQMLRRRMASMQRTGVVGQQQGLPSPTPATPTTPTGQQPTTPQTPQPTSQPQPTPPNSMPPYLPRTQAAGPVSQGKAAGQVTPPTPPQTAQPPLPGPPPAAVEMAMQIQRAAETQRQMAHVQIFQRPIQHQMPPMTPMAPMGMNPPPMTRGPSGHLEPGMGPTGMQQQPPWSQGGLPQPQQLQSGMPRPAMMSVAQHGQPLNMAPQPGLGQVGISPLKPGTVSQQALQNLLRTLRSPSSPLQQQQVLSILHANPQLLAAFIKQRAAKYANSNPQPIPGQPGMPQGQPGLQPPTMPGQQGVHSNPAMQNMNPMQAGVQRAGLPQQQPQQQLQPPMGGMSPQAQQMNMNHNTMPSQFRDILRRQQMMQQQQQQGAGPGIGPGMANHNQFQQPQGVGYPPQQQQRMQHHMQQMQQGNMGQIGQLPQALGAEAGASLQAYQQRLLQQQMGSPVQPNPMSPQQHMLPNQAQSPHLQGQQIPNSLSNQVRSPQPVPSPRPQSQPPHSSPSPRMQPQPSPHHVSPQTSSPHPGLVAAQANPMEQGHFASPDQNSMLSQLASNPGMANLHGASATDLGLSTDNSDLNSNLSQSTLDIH

Activity [7]	Activity [8]	Activity [9]	Activity [10]	Activity [11]	SMILES	Activity (SUM-159-PT [1])	Activity (SUM-159-PT [2])	also measured
–	–	–	–	–	CCCc1cc(C)[nH]c(=O)c1CNC(=O)c1cc(-c2ccnc(N3CCN(C)CC3)c2)cc2c1cnn2C(C)C	inactive	inactive	–
–	–	–	–	–	CC#C[C@]1(O)CC[C@H]2[C@@H]3CCC4=CC(=O)CCC4=C3[C@@H](c3ccc(N(C)C)cc3)C[C@@]21C	Active	Active	–
–	–	–	–	–	CC(=O)O[C@@]12CO[C@@H]1C[C@H](O)[C@@]1(C)C(=O)[C@H](O)C3=C(C)[C@@H](OC(=O)[C@H](O)[C@@H](NC(=O)OC(C)(C)C)c4ccccc4)C[C@@](O)([C@@H](OC(=O)c4ccccc4)[C@H]21)C3(C)C	–	–	Activity (SUM149PT [3]): inactive; Activity (SUM-159-PT [4]): inactive; Activity (SUM149PT [5]): inactive; Activity (SUM-159-PT [6]): inactive
0.08	0.1	-0.02	-0.04	-0.01	COc1ccc(CCc2nc3cc(-c4c(C)noc4C)ccc3n2C[C@H](C)N2CCOCC2)cc1Cl	–	–	–
–	–	–	–	–	CCN(CC)CCCC(C)Nc1ccnc2cc(Cl)ccc12 (stereo not drawn) [CHLOROQUINE]	–	–	Activity [12]: -0.02; Activity (SUM-159-PT [13]): 0.04; Activity [14]: -0.02; Activity (MDA-MB-436): -0.06; Activity (SUM149PT [15]): -0.01
0.22	0.1	0.02	0.14	0.01	CCC(=O)N1CCOc2c(cc(-c3ccc(OC)c(OC)c3)cc2OC[C@H]2CCCN(C)C2)C1	–	–	–
